This is an account of results in ChEMBL document CHEMBL4002547, “Aminopurine and aminoquinazoline scaffolds for development of potential dengue virus inhibitors” (Eur J Med Chem, 2017).

Series [1] is described as follows: Cytotoxicity against African green monkey Vero B cells assessed as decrease in cell viability by microscopic method. Particulars: chlorocebus sabaeus. Format: cell-based. In short, it runs like this:
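Uninfected Vero B cells were exposed for 7 days to serial compound dilutions. Wells were inspected microscopically for changes in host cell morphology, and CC50 was calculated from the microscopic scoring data.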

A short description of series [2]: Selectivity index, ratio of CC50 for African green monkey Vero B cells to EC50 for Dengue virus serotype 2 infected in African green monkey Vero B cells. It is filed as toxicity. The following applies: read-out: Ratio CC50/EC50. In short, it runs like this: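 In a CPE-reduction assay, DENV-2 in Vero B cells was run over 7 days with serial compound dilutions, with and without virus. EC50 (inhibition of virus-induced CPE) and CC50 come from microscopic scoring, with MTS/PMS also used for toxicity. The index is CC50/EC50.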

Series [3] is described as follows: Cytotoxicity against African green monkey Vero B cells assessed as decrease in cell viability by MTS/PMS assay. Format: cell-based. Particulars: chlorocebus sabaeus. In short, it runs like this:
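Vero B cells (African green monkey kidney, ECACC) were incubated for 7 days with serial compound dilutions without virus. Toxicity was quantified by the MTS/PMS method, and CC50 is the compound concentration giving 50% cytotoxicity.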

For series [4], the system named is dengue virus type 2. As to the kind of experiment: Antiviral activity against Dengue virus serotype 2 infected in African green monkey Vero B cells assessed as inhibition of viral RNA replication after 4 days by RT-qPCR method. The following applies: 96 h, read-out: ED50 (the source's name). Format: functional.
The subject of series [5] is dengue virus type 2. The series can be described thus: Antiviral activity against Dengue virus serotype 2 by human cell-based assay. It is filed as functional.
Series [6] in a line: Inhibition of Dengue virus serotype 2 N-terminal His6-tagged NS5 RdRp activity expressed in baculovirus expression system using poly(C)/5'-biotinylated oligo (G)20 as template/primer assessed as inhibition of [3H]GTP incorporation after 20 mins by scintillation proximity assay. Details: species or system dengue virus type 2.

A value given as a limit tells only on which side of the number the result lay.

With `Cc1ccc(Nc2nc(Cl)nc3ccccc23)c(Br)c1`, the results for the half-maximal cytotoxic concentration (CC50) in series [1] and in series [3] were 32 µM and over 144 µM, respectively. Besides, in series [2], the selectivity ratio was 13. In the series with dengue virus type 2 [4], the EC50 was determined as 10.9 µM.
For the compound `Cc1ccc(Nc2nc(Cl)nc3[nH]cnc23)c(-c2cc(C)n[nH]2)c1`, the selectivity ratio in series [2] came out at 5. The CC50 in series [3] was over 147 µM. Further, in the series with dengue virus type 2 [4], the EC50 came out at 28.9 µM.
Taken in the same sequence, the figures for `COc1ccc(Cn2cnc3c(Cl)nc(Cl)nc32)cc1` were 2, 32.4 µM and 17.6 µM.
`Clc1ccc(-c2ccc(-c3nc(NCc4cccnc4)c4ccccc4n3)s2)cc1` showed an EC50 in the series with dengue virus type 2 [5] of 0.119 µM.
As for `Cc1ccc(Nc2nc(Nc3ccc(F)cc3)nc3ccccc23)c(-c2cc(C)n[nH]2)c1`, the selectivity ratio in series [2] was found to be 1. For the same compound, in series [3], the half-maximal cytotoxic concentration (CC50) came to 8.7 µM. Besides, the EC50 with dengue virus type 2 [4] was 6.7 µM.
The like results for `Cc1ccc(Nc2nc(Cl)nc3ccccc23)c(-c2cc(C)n[nH]2)c1` were, in that order, 11, 97 µM and 9.2 µM.
For the compound `COc1ccc(Cn2cnc3c(Nc4ccc(C)cc4-c4cc(C)n[nH]4)nc(Cl)nc32)cc1`, the CC50 in series [1] is 10 µM; in series [3], over 109 µM. Further, in series [2], the selectivity ratio turned out to be 58. For the same compound, in the series with dengue virus type 2 [4], the EC50 stood at 1.9 µM.
For the compound `Cc1ccc(Nc2nc(Cl)nc3[nH]cnc23)c(Br)c1`, in series [2], the selectivity ratio amounted to 4. Also, the CC50 in series [3] is over 148 µM. Moreover, the EC50 with dengue virus type 2 [4] was determined as 33.5 µM.
In the case of `COc1ccc(Cn2cnc3nc(Cl)nc(Cl)c32)cc1`, the selectivity ratio in series [2] came to 1. Also, the CC50 in series [3] is 12.3 µM. Moreover, the EC50 in the series on dengue virus type 2 [4] was found to be 9.9 µM.
The like results for `Cc1ccc(Nc2nc(Nc3ccc(C)cc3-c3cc(C)n[nH]3)c3ccccc3n2)cc1` were, in that order, 2, 5.8 µM and 2.6 µM.
With `COc1ccc(Cn2cnc3c(Nc4ccc(C)cc4Br)nc(Cl)nc32)cc1`, the results for the CC50 in series [1] and in series [3] were 63 µM and over 109 µM, respectively. The selectivity ratio in series [2] amounted to 15. Also, the EC50 with dengue virus type 2 [4] came out at 7.2 µM.
With `O=C(O)c1ccccc1NS(=O)(=O)c1cccc(-c2cnn(Cc3ccccc3)c2)c1`, the concentration for half-maximal inhibition (IC50) in series [6] amounted to 0.7 µM.
